This note sets out measurements from PubChem BioAssay AID488748 (Sanford-Burnham Center for Chemical Genomics, 2010).

The source made the active and inactive calls.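 How the source made its calls: active means compounds whose mean dose-response EC50 for APJ receptor activation is under 20 micromolar; inactive means the rest.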

Apelin receptor (Homo sapiens), sequence (P35414 whole entry, looked up, the tested form may be a part): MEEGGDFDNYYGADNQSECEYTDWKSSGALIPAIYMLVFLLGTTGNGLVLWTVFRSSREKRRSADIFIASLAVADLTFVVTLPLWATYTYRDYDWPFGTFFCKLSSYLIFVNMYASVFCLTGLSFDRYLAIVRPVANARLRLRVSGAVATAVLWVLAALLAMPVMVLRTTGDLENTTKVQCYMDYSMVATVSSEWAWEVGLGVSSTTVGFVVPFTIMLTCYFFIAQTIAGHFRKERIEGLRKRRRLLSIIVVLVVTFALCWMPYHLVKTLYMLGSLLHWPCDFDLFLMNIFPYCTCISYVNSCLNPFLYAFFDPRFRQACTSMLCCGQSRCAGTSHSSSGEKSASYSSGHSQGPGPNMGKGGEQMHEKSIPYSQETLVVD

The assay deals with Apelin receptor (Homo sapiens) (UniProt P35414). Kind of assay: apelin receptor activators, concentration-response – cell-based, luminescence, uHTS hits, dose response (AID 488748). The settings on record: CHO-K1 APJ PathHunter beta-arrestin. The procedure, abridged:
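Assay system – CHO-K1 cells stably expressing ProLink-tagged APJ and enzyme-acceptor-fused beta-arrestin · Doses – compound dose series over a concentration range · Schedule – 90 min compound treatment at 25 °C · Detection – beta-gal complementation luminescence · Controls – Apelin-13 agonist as positive control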
On to `CCCCCCc1cc2cc(-c3nnc(-c4cc(OC)c(OC)c(OC)c4)o3)c(=O)oc2cc1O`, for which the EC50 was > 100 µM (inactive).
On to `CCOC(=O)C1=C(Cn2cnc3ccccc32)NC(=O)NC1c1cc(C)ccc1C` (stereo not given), for which the EC50 was > 100 µM (inactive).
For `COC(=O)C1=C(Cn2cnc3ccccc32)NC(=O)NC1c1cc(C)ccc1C` (stereo not given) the value was > 100 µM (inactive); for `COc1ccc(/C=N/Nc2cc(C)nc3ccc(OC)cc23)c(OC)c1`, > 100 µM (inactive).
On to `CC1=CC(=O)C(C(C)C)=C/C1=N/OS(=O)(=O)c1ccccc1`, for which the EC50 is 7.6 µM.
